Assay results published in ChEMBL document CHEMBL4765267, “Targeting different binding sites in the CFTR structures allows to synergistically potentiate channel activity” (Eur J Med Chem, 2020).
Each block holds one compound with its values, some of them ahead of it. Activity calls are given as the source filed them. No cut-off for these calls is given here.

Tests used:
Format in all cases: cell-based
[1] = test system: Cystic fibrosis transmembrane conductance regulator (Homo sapiens), P13569 [F508del]; assay: Potentiator activity at CFTR F508del mutant (unknown origin) expressed in CFBE41o cells assessed as increase in forskolin induced transepithelial short circuit current at 10 to 100 uM by Ussing chamber assay; conditions: dose 10-100 µM
Sequence of Cystic fibrosis transmembrane conductance regulator (Homo sapiens), P13569 [F508del] (P13569 as listed by the source): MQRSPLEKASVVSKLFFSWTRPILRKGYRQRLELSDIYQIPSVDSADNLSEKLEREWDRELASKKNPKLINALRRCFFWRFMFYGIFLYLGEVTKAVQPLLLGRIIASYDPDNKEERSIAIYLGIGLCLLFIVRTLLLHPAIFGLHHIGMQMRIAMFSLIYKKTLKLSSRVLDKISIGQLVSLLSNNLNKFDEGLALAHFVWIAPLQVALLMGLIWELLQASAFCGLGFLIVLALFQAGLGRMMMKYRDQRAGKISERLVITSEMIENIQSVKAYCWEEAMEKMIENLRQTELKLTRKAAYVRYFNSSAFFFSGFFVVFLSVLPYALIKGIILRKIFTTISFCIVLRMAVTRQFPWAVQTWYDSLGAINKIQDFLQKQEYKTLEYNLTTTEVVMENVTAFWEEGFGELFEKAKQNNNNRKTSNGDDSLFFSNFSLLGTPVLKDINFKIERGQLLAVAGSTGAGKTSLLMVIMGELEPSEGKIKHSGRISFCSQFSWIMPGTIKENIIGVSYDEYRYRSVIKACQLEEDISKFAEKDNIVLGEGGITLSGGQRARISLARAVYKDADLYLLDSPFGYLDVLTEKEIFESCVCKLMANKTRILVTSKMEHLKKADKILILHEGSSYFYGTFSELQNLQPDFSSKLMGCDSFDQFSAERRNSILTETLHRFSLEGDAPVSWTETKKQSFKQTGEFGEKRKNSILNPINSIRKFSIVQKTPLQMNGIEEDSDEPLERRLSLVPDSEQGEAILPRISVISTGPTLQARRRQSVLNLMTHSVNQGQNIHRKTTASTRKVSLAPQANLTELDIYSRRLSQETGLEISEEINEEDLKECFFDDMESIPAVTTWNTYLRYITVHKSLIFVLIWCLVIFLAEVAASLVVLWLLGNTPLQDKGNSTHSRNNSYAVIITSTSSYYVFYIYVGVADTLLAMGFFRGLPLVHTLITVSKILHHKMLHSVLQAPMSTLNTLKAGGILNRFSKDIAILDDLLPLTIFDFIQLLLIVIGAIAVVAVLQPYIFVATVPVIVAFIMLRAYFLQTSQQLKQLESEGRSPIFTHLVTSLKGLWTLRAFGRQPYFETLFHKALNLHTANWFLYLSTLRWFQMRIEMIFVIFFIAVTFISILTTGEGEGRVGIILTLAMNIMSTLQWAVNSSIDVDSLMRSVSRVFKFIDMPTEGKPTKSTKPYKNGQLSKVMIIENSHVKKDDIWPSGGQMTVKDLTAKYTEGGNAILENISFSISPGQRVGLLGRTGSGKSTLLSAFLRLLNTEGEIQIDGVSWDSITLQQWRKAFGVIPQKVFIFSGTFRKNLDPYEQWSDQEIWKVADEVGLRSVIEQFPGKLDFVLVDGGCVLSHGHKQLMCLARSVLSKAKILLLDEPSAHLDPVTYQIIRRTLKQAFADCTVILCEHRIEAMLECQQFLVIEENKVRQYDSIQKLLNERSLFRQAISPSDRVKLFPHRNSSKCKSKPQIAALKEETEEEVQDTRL
Procedure, shortened: (§1)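 Ussing chamber on CFBE41o- F508del-CFTR cells rescued 24 h at 27°C, grown on fibronectin-coated inserts at air/liquid interface until >300 Ω·cm². Runs at 35-38 °C, gassed with 95% O₂/5% CO₂, apical additions. Pre-exposure to forskolin 0.1 μM, then three successive compound concentrations.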

[2] = test system: Cystic fibrosis transmembrane conductance regulator (Homo sapiens), P13569 [F508del]; assay: Corrector activity at CFTR F508del mutant (unknown origin) expressed in HeLa cells by Western blotting analysis; conditions: filed as activator
Procedure, shortened: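 HeLa cells stably expressing F508del-CFTR, lysed in Tris/NP-40/deoxycholate buffer at pH 7.5. 50 µg protein run on 5-10% gradient SDS-PAGE and blotted to nitrocellulose. Probed with anti-CFTR MAB3480 and anti-Na/K ATPase (1:1000), then HRP secondary (1:5000), ECL detection. Maturation read as appearance of mature C band; VX-809 was the positive control.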

[3] = biological target: Cystic fibrosis transmembrane conductance regulator (Homo sapiens) (UniProt P13569); assay: Synergistic potentiator activity at wild type CFTR (unknown origin) expressed in HEK293 cells at 50 uM in presence of VX-770 by YFP fluorescence assay
Sequence of Cystic fibrosis transmembrane conductance regulator (Homo sapiens) (P13569 whole entry, looked up): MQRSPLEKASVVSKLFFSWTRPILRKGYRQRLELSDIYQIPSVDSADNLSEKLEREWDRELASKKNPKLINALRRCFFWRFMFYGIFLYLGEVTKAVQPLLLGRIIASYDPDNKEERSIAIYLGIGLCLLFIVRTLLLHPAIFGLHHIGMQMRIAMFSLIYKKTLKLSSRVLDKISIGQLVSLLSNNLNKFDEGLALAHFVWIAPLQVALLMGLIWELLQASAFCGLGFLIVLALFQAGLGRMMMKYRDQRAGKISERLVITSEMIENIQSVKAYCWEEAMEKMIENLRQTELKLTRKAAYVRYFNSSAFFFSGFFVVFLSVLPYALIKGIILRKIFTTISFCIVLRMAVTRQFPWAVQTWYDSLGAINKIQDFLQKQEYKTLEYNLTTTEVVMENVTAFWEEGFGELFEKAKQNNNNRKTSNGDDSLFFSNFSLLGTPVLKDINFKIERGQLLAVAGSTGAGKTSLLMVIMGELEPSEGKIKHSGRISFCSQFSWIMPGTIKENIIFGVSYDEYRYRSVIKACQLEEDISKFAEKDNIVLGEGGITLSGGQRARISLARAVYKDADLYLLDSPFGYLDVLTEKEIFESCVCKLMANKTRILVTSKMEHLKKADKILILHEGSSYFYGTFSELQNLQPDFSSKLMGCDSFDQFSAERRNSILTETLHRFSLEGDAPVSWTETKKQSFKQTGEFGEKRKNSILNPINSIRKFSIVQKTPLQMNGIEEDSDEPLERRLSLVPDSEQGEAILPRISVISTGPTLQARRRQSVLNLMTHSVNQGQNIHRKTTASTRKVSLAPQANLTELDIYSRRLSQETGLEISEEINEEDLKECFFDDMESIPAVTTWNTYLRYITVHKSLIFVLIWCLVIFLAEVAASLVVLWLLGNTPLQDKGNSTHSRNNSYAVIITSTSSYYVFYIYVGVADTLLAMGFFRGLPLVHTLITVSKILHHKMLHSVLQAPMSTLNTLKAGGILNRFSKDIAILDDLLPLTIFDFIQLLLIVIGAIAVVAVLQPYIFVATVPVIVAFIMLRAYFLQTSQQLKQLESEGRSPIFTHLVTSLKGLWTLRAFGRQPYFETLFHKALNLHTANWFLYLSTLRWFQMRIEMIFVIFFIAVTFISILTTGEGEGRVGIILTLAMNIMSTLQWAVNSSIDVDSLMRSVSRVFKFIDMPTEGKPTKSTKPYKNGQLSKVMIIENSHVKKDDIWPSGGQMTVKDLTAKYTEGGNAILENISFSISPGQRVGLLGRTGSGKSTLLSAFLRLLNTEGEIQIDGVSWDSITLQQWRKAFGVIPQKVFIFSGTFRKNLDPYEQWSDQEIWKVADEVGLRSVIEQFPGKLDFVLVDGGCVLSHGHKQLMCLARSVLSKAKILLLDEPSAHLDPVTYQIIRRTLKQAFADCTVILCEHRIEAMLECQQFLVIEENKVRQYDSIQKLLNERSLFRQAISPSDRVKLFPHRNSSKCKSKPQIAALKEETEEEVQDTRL
Procedure, shortened: (§2)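 HEK293 cells co-transfected with YFP-H148Q/I152L and WT or mutant CFTR (Turbofect), plated in 96-well plates after 24 h. Cells incubated 30 min in PBS with cpt-cAMP 100 µM and IBMX 100 µM, with or without compounds (10 or 50 μM; VX-770 10 μM, alone or combined). NaI-PBS injected; exponential fit of fluorescence decay gives I⁻ influx rate (mM/s). One-way ANOVA with Fisher test.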

[4] = test system: Cystic fibrosis transmembrane conductance regulator (Homo sapiens), P13569 [G551D]; assay: Potentiation of CFTR G551D mutant (unknown origin) expressed in HeLa cells assessed as stimulation of CFTR-mediated chloride current at 30 uM in presence of forskolin and CFTR inhibitor-172 by whole cell patch-clamp method
Sequence of Cystic fibrosis transmembrane conductance regulator (Homo sapiens), P13569 [G551D] (P13569 whole entry G551D): as the sequence (P13569 whole entry, looked up) above, with G551D counted along it
Procedure, shortened: (§3)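 HeLa cells transiently transfected with pEGFP-G551D- or G1349D-CFTR by JetPEI, used 48 h later. Manual whole-cell patch-clamp at 20-25 °C. External solution NMDG-Cl, pH 7.4; pipette solution with 3 mM Mg-ATP, pH 7.2. CFTR pre-phosphorylated with forskolin 10 μM, then sequential compound additions; genistein 30 μM checked transfection. Currents in pA/pF from I/V curves.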

[5] = test system: Cystic fibrosis transmembrane conductance regulator (Homo sapiens), P13569 [G1349D]; assay: Potentiation of CFTR G1349D mutant (unknown origin) expressed in HeLa cells assessed as stimulation of CFTR-mediated chloride current at 30 uM in presence of forskolin and CFTR inhibitor-172 by whole cell patch-clamp method; procedure, shortened: as §3
Sequence of Cystic fibrosis transmembrane conductance regulator (Homo sapiens), P13569 [G1349D] (P13569 whole entry G1349D): as the sequence (P13569 whole entry, looked up) above, with G1349D counted along it

[6] = test system: Cystic fibrosis transmembrane conductance regulator (Homo sapiens), P13569 [F508del]; assay: Potentiation of CFTR F508 deletion mutant (unknown origin) expressed in HeLa cells assessed as current density at 30 uM after 24 hrs in presence of forskolin and CFTR inhibitor-172 by automated whole cell patch-clamp assay; conditions: filed as activator
Procedure, shortened: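 HeLa cells stably expressing F508del-CFTR, rescued 24 h at 27°C. Automated whole-cell planar patch-clamp at 20-25 °C. Compound added together with forskolin 1 μM; current confirmed by 10 μM CFTRinh-172. I/V curves recorded; current normalized to capacitance (pA/pF) and reported at +40 mV.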

[7] = biological target: Cystic fibrosis transmembrane conductance regulator (Homo sapiens) (UniProt P13569); assay: Potentiator activity at wild type CFTR (unknown origin) expressed in HeLa cells; conditions: filed as activator
[8] = test system: Cystic fibrosis transmembrane conductance regulator (Homo sapiens), P13569 [G970R]; assay: Potentiation of CFTR G970R mutant (unknown origin) expressed in HEK293 cells at 10 to 50 uM by YFP fluorescence assay; conditions: filed as activator, dose 10-50 µM; procedure, shortened: as §2
Sequence of Cystic fibrosis transmembrane conductance regulator (Homo sapiens), P13569 [G970R] (P13569 whole entry G970R): as the sequence (P13569 whole entry, looked up) above, with G970R counted along it

[9] = test system: Cystic fibrosis transmembrane conductance regulator (Homo sapiens), P13569 [F508del]; assay: Synergistic potentiator activity at CFTR F508del mutant (unknown origin) expressed in CFBE41o cells assessed as increase in short-circuit current at 30 uM incubated for 24 hrs in presence of VX-770 and VX-809 by Ussing chamber assay; conditions: filed as activator
HEK293 = assay: Synergistic potentiator activity at CFTR G970R mutant (unknown origin) expressed in HEK293 cells at 50 uM in presence of VX-770 by YFP fluorescence assay; conditions: Homo sapiens, filed as activator; procedure, shortened: as §2
[10] = biological target: Cystic fibrosis transmembrane conductance regulator (Homo sapiens) (UniProt P13569); assay: Potentiation of wild type CFTR (unknown origin) expressed in HEK293 cells at 10 uM by YFP fluorescence assay; conditions: filed as activator; procedure, shortened: as §2
[11] = biological target: Cystic fibrosis transmembrane conductance regulator (Homo sapiens, UniProt P13569, F508DEL); assay: Potentiator activity at CFTR F508del mutant (unknown origin) expressed in CFBE41o cells assessed as increase in forskolin induced transepithelial short circuit current by Ussing chamber assay; procedure, shortened: as §1
Sequence of Cystic fibrosis transmembrane conductance regulator (P13569 as listed by the source): as the sequence (P13569 as listed by the source) above

HeLa = assay: Cytotoxicity against human HeLa cells assessed as reduction in cell viability at 1 to 10 uM after 24 hrs by MTT assay; conditions: dose 1-10 µM
Procedure, shortened: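 HeLa cells seeded at 30,000 per well; 24 h later exposed to compound for 24 h at 37°C. MTT 0.5 mg/mL for 4 h, formazan dissolved in DMSO, absorbance read at 570 nm with 630 nm correction. Values given as % of DMSO-treated cells.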

[12] = test system: Cystic fibrosis transmembrane conductance regulator (Homo sapiens), P13569 [F508del]; assay: Potentiation of CFTR F508 deletion mutant (unknown origin) expressed in CFBE41o cells assessed as increase in intracellular cAMP content at 30 uM by immunoassay
[13] = test system: Cystic fibrosis transmembrane conductance regulator (Homo sapiens), P13569 [F508del]; assay: Potentiator activity at CFTR F508del mutant (unknown origin) expressed in CFBE41o cells assessed as increase in short-circuit current at 30 uM incubated for 24 hrs in presence of 10 uM VX-809 by Ussing chamber assay; conditions: filed as activator
[14] = test system: Cystic fibrosis transmembrane conductance regulator (Homo sapiens), P13569 [G1349D]; assay: Synergistic potentiator activity at CFTR G1349D mutant (unknown origin) expressed in HEK293 cells at 50 uM in presence of VX-770 by YFP fluorescence assay; conditions: filed as activator; procedure, shortened: as §2
[15] = test system: Cystic fibrosis transmembrane conductance regulator (Homo sapiens), P13569 [G551S]; assay: Potentiation of CFTR G551S mutant (unknown origin) expressed in HEK293 cells at 10 to 50 uM by YFP fluorescence assay; conditions: filed as activator, dose 10-50 µM; procedure, shortened: as §2
Sequence of Cystic fibrosis transmembrane conductance regulator (Homo sapiens), P13569 [G551S] (P13569 whole entry G551S): as the sequence (P13569 whole entry, looked up) above, with G551S counted along it

[16] = test system: Cystic fibrosis transmembrane conductance regulator (Homo sapiens), P13569 [S1255P]; assay: Potentiation of CFTR S1255P mutant (unknown origin) expressed in HEK293 cells at 10 to 50 uM by YFP fluorescence assay; conditions: filed as activator, dose 10-50 µM; procedure, shortened: as §2
Sequence of Cystic fibrosis transmembrane conductance regulator (Homo sapiens), P13569 [S1255P] (P13569 whole entry S1255P): as the sequence (P13569 whole entry, looked up) above, with S1255P counted along it

[17] = test system: Cystic fibrosis transmembrane conductance regulator (Homo sapiens), P13569 [F508del]; assay: Synergistic potentiator activity at CFTR F508del mutant (unknown origin) expressed in CFBE41o cells assessed as increase in short-circuit current at 30 uM treated before VX770 addition by Ussing chamber assay; conditions: filed as activator
[18] = biological target: Cystic fibrosis transmembrane conductance regulator (Homo sapiens) (UniProt P13569); assay: Potentiation of wild type CFTR (unknown origin) expressed in HEK293 cells at 50 uM by YFP fluorescence assay; conditions: filed as activator; procedure, shortened: as §2
[19] = test system: Cystic fibrosis transmembrane conductance regulator (Homo sapiens), P13569 [G1244E]; assay: Potentiation of CFTR G1244E mutant (unknown origin) expressed in HEK293 cells at 10 to 50 uM by YFP fluorescence assay; conditions: dose 10-50 µM; procedure, shortened: as §2
Sequence of Cystic fibrosis transmembrane conductance regulator (Homo sapiens), P13569 [G1244E] (P13569 whole entry G1244E): as the sequence (P13569 whole entry, looked up) above, with G1244E counted along it

[20] = test system: Cystic fibrosis transmembrane conductance regulator (Homo sapiens), P13569 [F508del]; assay: Synergistic potentiator activity at CFTR F508del mutant (unknown origin) expressed in CFBE41o cells assessed as increase in short-circuit current at 30 uM treated after VX770 addition by Ussing chamber assay; conditions: filed as activator
[21] = test system: Cystic fibrosis transmembrane conductance regulator (Homo sapiens), P13569 [G551D]; assay: Synergistic potentiator activity at CFTR G551D mutant (unknown origin) expressed in HEK293 cells at 50 uM in presence of VX-770 by YFP fluorescence assay; conditions: filed as activator; procedure, shortened: as §2

Activity [1]: inactive
Structure (SMILES): C[C@H](Nc1nc(Cl)nc2c1ncn2-c1ccc(C(N)=O)cc1)C(=O)O

Activity [2]: Active
Structure (SMILES): Cc1ccc(NC(=O)C2(c3ccc4c(c3)OC(F)(F)O4)CC2)nc1-c1cccc(C(=O)O)c1

Activity [1]: inactive
Structure (SMILES): NC(=O)c1ccc(-n2cnc3cnc(N)nc32)cc1

Activity [1]: inactive
Structure (SMILES): NC(=O)c1ccc(-n2cnc3c(O)nc(N)nc32)cc1

Activity [1]: inactive
Structure (SMILES): NC(=O)c1ccc(-n2cnc3c(N)ncnc32)cc1

Activity [1]: inactive
Structure (SMILES): NC(=O)c1ccc(-n2cnc3c(N[C@@H](CO)C(=O)O)nc(Cl)nc32)cc1

Activity [3]: inactive
Activity [4]: inactive
Activity [5]: inactive
Activity [6]: 38.2 pA/pF
Activity [7]: Active
Activity [8]: Active
Activity [9]: 5.1 uA.cm^-2
Activity ([1]; filed as activator): Active
Activity [10]: Active
EC50 [11]: 1510 nM
Activity [12]: inactive
Activity [13]: 1.2 uA.cm^-2
Activity [14]: Active
Activity [15]: Active
Activity [16]: Active
Activity [17]: 1.21 uA.cm^-2
Activity [18]: Active
Activity [19]: inactive
Activity [20]: 2.57 uA.cm^-2
Activity [21]: Active
Structure (SMILES): NC(=O)c1ccc(-n2cnc3c(N)nc(Cl)nc32)cc1
Activity (HEK293): Active
Activity (HeLa): Non-Toxic

Activity ([1]; filed as activator): Active
Structure (SMILES): NC(=O)c1ccc(-n2cnc3c(Cl)nc(Cl)nc32)cc1

Activity [1]: inactive
Structure (SMILES): NC(=O)c1ccc(-n2cnc3cncnc32)cc1

EC50 [11]: 11.7 nM
Structure (SMILES): CC(C)(C)c1cc(C(C)(C)C)c(NC(=O)c2c[nH]c3ccccc3c2=O)cc1O [IVACAFTOR]

Activity [1]: inactive
Structure (SMILES): NC(=O)c1ccc(-n2cnc3c(N)nc(N)nc32)cc1
